Results on two compounds are retold here after ChEMBL document CHEMBL4613270, “Structure-Activity Relationship Study Enables the Discovery of a Novel Berberine Analogue as the RXRα Activator to Inhibit Colon Cancer” (J Med Chem, 2020).

Structures are written as SMILES. The source made the active and inactive calls. The rule behind the calls is not given here.

The nature of data set [1]: Bioavailability in Sprague-Dawley rat at 100 mg/kg, ig measured after 0.083 to 36 hrs by LC-MS/MS analysis. It counts as ADME, organism-based. The following applies: in vivo, po. In outline: (§1)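 SD rats (200 ± 20 g) randomized to three groups; single intragastric dose of 100 mg/kg or vehicle (0.5% CMC-Na). Tail-vein blood (0.5 mL) drawn at 0.083, 0.25, 0.5, 1, 2, 4, 8, 12, 24 and 36 h. Plasma separated by centrifugation at 2000 rpm for 10 min, frozen at -80 °C, then quantified by LC-MS/MS.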

Data set [2] concerns the target T1, Retinoic acid receptor RXR-alpha (Homo sapiens) (UniProt P19793).
T1 sequence (whole entry): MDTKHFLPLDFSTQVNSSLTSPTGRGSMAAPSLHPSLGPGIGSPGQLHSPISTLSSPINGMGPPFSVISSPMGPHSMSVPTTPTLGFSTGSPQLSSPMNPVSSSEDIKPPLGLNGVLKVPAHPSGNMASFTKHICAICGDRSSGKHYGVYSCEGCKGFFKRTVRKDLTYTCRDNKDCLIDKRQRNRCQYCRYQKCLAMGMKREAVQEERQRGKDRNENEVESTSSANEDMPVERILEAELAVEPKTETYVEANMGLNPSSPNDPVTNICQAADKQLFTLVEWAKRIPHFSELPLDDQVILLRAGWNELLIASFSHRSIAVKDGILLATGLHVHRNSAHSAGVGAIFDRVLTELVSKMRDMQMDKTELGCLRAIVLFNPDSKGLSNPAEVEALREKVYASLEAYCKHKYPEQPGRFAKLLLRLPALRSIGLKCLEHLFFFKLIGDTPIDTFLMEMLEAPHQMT
Put plainly: Activation of RXRalpha in human KM12C cells assessed as reduction in Cdc2 protein expression at 25 to 50 uM incubated for 15 hrs by Western blot analysis. It counts as cell-based.

Data set [3] has as its target T1, Retinoic acid receptor RXR-alpha (Homo sapiens). The experiment in a line: In-vivo activation of RXRalpha in BALB/c mouse xenografted with human KM12C cells assessed as reduction in c-Myc protein expression at 100 mg/kg, ig dosed daily for 15 days by Western blot analysis. It counts as functional, organism-based. The method, boiled down:
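KM12C cells (1×10^6 per mouse in 100 μL HBSS) injected subcutaneously into both flanks of nude mice; after seven days, randomized to three groups, dosed intragastrically once daily for 15 days with vehicle (CMC-Na) or 100 mg/kg compound; mice euthanized and tumors removed for analysis.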
Background: In xenograft studies the graft and the host belong to different species.

The subject of another data set is KM12C. The experiment in a line: Inhibition of cell proliferation of human KM12C cells incubated for 15 hrs by MTT assay. Type of data set: functional, cell-based. The method, boiled down:
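Cells plated at 1×10⁴ per well, incubated overnight at 37 °C, then exposed to a concentration series for 15 h. MTT (5 mg/mL stock) added for 4 h at 37 °C. Formazan dissolved in DMSO and absorbance read at 570 nm. IC50 derived from the dose-response curve.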
A general note: Tetrazolium assays rely on reduction of a dye to a coloured formazan, in cell work by metabolically active cells.

A short description of data set [4]: Toxicity in BALB/c mouse xenografted with human KM12C cells assessed as effect on biochemical parameter by measuring IBIL level at 100 mg/kg, ig dosed daily for 15 days by automatic chemistry analyzer based analysis (reference value: 0.55 +/- 0.096 umol/L). Type of data set: organism-based. The following applies: in vivo, po, 360 h.
The target in data set [5] is T1, Retinoic acid receptor RXR-alpha (Homo sapiens). The experiment in a line: Activation of RXRalpha LBD (unknown origin) expressed in human KM12C cells at 50 uM incubated for 15 hrs by luciferase reporter gene assay. It counts as cell-based. The method, boiled down: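 KM12C co-transfected with pG5luc and pBIND-RXRα-LBD (Gal4-fusion one-hybrid); 20 h post-transfection treated 15 h with 50 μM compound; dual-luciferase read-out (firefly/Renilla) after passive lysis at 4 °C, 1 h; basal activity normalized to 1.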

Data set [6] has the same target. Put plainly: In-vivo activation of RXRalpha in BALB/c mouse xenografted with human KM12C cells assessed as increase in p21 (WAF1/CIP) protein expression at 100 mg/kg, ig dosed daily for 15 days by immunohistochemistry analysis. It counts as functional, organism-based.
For data set [7] the target is unchanged. Put plainly: Activation of RXRalpha in human SW620 cells assessed as reduction in c-Myc protein expression at 40 to 80 uM incubated for 15 hrs by Western blot analysis. Type of data set: cell-based. Particulars: SW-620. (In general: In western blotting, separated proteins are transferred to a membrane and probed.)
The target is the same in data set [8]. The experiment in a line: Activation of RXRalpha (unknown origin) expressed in human KM12C cells co-expressing beta-catenin and c-Cbl assessed as induction of beta-caten interaction with c-Cbl at 25 to 50 uM incubated for 15 hrs by mammalian two-hybrid assay. It counts as cell-based. In outline: (§2)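 Mammalian two-hybrid: cells co-transfected by lipofection with pBIND-β-catenin/S33Y plus pACT-RXRα (RXRα–β-catenin) or pACT-c-Cbl (β-catenin–c-Cbl); 20 h after transfection, compound added for 15 h; cells lysed in passive lysis buffer, 4 °C, 1 h; firefly and Renilla luciferase read by dual-luciferase kit.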

Data set [9] in a line: Tmax in Sprague-Dawley rat at 100 mg/kg, ig measured after 0.083 to 36 hrs by LC-MS/MS analysis. It counts as ADME, organism-based. The following applies: in vivo, po. The method, boiled down:
as §1

Data set [10] in a line: Toxicity in BALB/c mouse xenografted with human KM12C cells assessed as effect on biochemical parameter by measuring urea […] level at 100 mg/kg, ig dosed daily for 15 days by automatic chemistry analyzer based analysis (reference value: 8.21 +/- 0.26 mmol/L). Type of data set: organism-based. Particulars: in vivo, po, 360 h.
For data set [11], the target named is T1, Retinoic acid receptor RXR-alpha (Homo sapiens). Put plainly: Activation of RXRalpha in human KM12C cells assessed as induction of beta-catenin protein degradation at 25 to 50 uM incubated for 15 hrs by Western blot analysis. It counts as cell-based.
For data set [12] the target is unchanged. Put plainly: Activation of RXRalpha (unknown origin) expressed in human SW620 cells co-expressing beta-catenin assessed as induction of RXRalpha interaction with beta-catenin at 40 to 80 uM incubated for 15 hrs by mammalian two-hybrid assay. Type of data set: cell-based. The following applies: SW-620. In outline: as §2
Data set [13] in a line: Half life in Sprague-Dawley rat at 100 mg/kg, ig measured after 0.083 to 36 hrs by LC-MS/MS analysis. Particulars: in vivo, po. It counts as ADME, organism-based. In outline:
as §1

Data set [14] concerns the target T1, Retinoic acid receptor RXR-alpha (Homo sapiens). Put plainly: Induction of conformational changes in His-tagged RXRalpha LBD (unknown origin) expressed in Escherichia coli strain BL21 (DE3) at 5 uM by circular dichroism spectroscopic assay. The method, boiled down: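 His-RXRα-LBD expressed in E. coli BL21(DE3) (0.1 mM IPTG, 16 °C, 16 h), Ni-NTA purified, diluted to 1 µM in 0.01 M phosphate buffer; compound 5 µM (0.01% DMSO). CD spectra recorded 180-260 nm at 25 °C, 0.1 cm path, 1 nm bandwidth, 20 nm/min, 5 min after compound addition.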

Data set [15] has the same target. Put plainly: Activation of RXRalpha in human SW620 cells assessed as induction of beta-catenin protein degradation at 40 to 80 uM incubated for 15 hrs by Western blot analysis. Type of data set: cell-based. Particulars: SW-620.
Data set [16] can be described thus: Toxicity in BALB/c mouse xenografted with human KM12C cells assessed as effect on biochemical parameter by measuring AST level at 100 mg/kg, ig dosed daily for 15 days by automatic chemistry analyzer based analysis (reference value: 157.15 +/- 8.41 U/L). Type of data set: organism-based. Particulars: in vivo, po, 360 h.
A short description of data set [17]: Toxicity in BALB/c mouse xenografted with human KM12C cells assessed as effect on biochemical parameter by measuring TBIL level at 100 mg/kg, ig dosed daily for 15 days by automatic chemistry analyzer based analysis (reference value: 0.28 +/- 0.024 umol/L). It counts as organism-based. The following applies: in vivo, po, 360 h.
The target of data set [18] is T1, Retinoic acid receptor RXR-alpha (Homo sapiens). The experiment in a line: Activation of RXRalpha in human HCT116 cells assessed as reduction in Cdc2 mRNA expression at 30 to 60 uM incubated for 15 hrs by real-time PCR analysis. Particulars: HCT-116. Type of data set: cell-based.

For `COc1ccc2c(c1)CC[n+]1cc3c(OC)cccc3cc1-2.[Cl-]`, in data set [1], the bioavailability (as a rule, dose-corrected exposure relative to a reference, in per cent) came to 14.2%. For the same compound, the outcome in data set [2], in data set [3], in [5], in data set [6], in [7] and in data set [8] was Active. The outcome in data set [11], in data set [12], in data set [14], in data set [15] and in data set [18] was Active. Further, 31.1 µM corresponded to half-maximal inhibition with KM12C (IC50). Also, the Activity in data set [4] was 0.52 µmol/L; in data set [10], 8.39 mmol/L; in data set [16], 158.36 U/L; in data set [17], 0.21 µmol/L. Besides, the Tmax (in general, the time at which the peak concentration occurs) in [9] came out at 2 h. For the same compound, the half-life (in general, how long it takes for the measured level to halve) in [13] is 11.6 h.
In the case of `COc1ccc2cc3[n+](cc2c1OC)CCc1cc2c(cc1-3)OCO2.[Cl-]` [BERBERINE CHLORIDE], the bioavailability in [1] was 0.544%. Also, the outcome in [2], in data set [3], in [5], in data set [6], in data set [7] and in data set [8] was Active. For the same compound, the outcome in data set [11], in [12], in data set [14], in data set [15] and in [18] was Active. Besides, the IC50 (in general, the concentration at which inhibition is half-maximal) in the data set with KM12C amounted to 76.3 µM. Further, the Activity was 0.4 µmol/L in [4], 8.08 mmol/L in data set [10], 177.86 U/L in [16] and 0.26 µmol/L in data set [17]. Besides, the Tmax in data set [9] was 2 h. The compound further had a half-life in data set [13] of 29 h.
